According to ChEMBL document CHEMBL4130564, “Indolylalkyltriphenylphosphonium Analogues Are Membrane-Depolarizing Mycobactericidal Agents” (ACS Med Chem Lett, 2017):
Calls of active or inactive are those of the source. The calls are words filed in the database; no cut-off is given here.

Tested on: Mycobacterium tuberculosis
Experiment: Induction of membrane disruption in Mycobacterium bovis BCG ATCC 35734 harboring piniBAC-RFP assessed as increase in iniBAC cluster transactivation up to 100 uM after 24 hrs by RFP-based fluorescence assay
Type: functional, organism-based
Conditions: BCG str. ATCC 35743
Summary of the method: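 Recombinant M. bovis carrying iniBAC promoter-driven RFP treated 24 h with 0.4–100 μM; promoter induction read as RFP fluorescence; isoniazid as positive control.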

SMILES | Activity
COc1cccc2ccn(CCCCC[P+](c3ccccc3)(c3ccccc3)c3ccccc3)c12.[I-] | inactive
NNC(=O)c1ccncc1 | Active
